Article PMC6286650 (EBioMedicine, 2018)

What was measured:
[1] = test system: C57 wild type mice; test: Isoproterenol-induced myocardial ischemia model in wild type mice; type: in vivo
In short: (§1)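 Wild-type C57 or cre-lox transgelin knockout C57/BL6 mice, 24 per genotype, were split into normal, model and two treatment groups. Test compound was given orally at 10 mg/kg daily for one week; normal and model groups got saline. On day 5, isoproterenol 3 mg/kg i.p. was given (saline for normal group). After day 7, mice were anaesthetized with chloral hydrate for a three-needle-electrode ECG on a 40–42 °C pad.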

[2] = test system: CASMCs; test: Cell contraction and F-actin formation in CASMCs; type: cell-based; settings: 10 μM
In short: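 Coronary artery smooth muscle cells came from primary culture in DMEM with 10% foetal bovine serum. They were treated with test compound at 10 μM, and relative cell length and F-actin formation were assessed against untreated control.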

[3] = test system: F-actin; test: F-actin features in cells; type: cell-based, human; settings: versus control group
[4] = test system: F-actin; test: F-actin fluorescence under actin inhibitor; type: cell-based
[5] = test system: transgelin (−/−) mice; test: Isoproterenol-induced myocardial ischemia model in transgelin; type: in vivo; settings: 10 mg/kg
In short: as §1

[6] = test system: isolated myocardial tissue; test: Stimulation of isolated myocardial tissue
[7] = test system: HVSMCs; type: cell-based, human; settings: 10 μM
[8] = test system: actin; type: biochemical; settings: actin/transgelin plus compound
[9] = test system: transgelin and actin; type: binding; settings: disregarding the effect of SAA
[10] = molecular target: transgelin (Homo sapiens, UniProt Q01995); test: Biacore; settings: Biacore binding to transgelin, 25 °C, CM5 chip, NA = no activity
In short: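 CM5 chip at 25 °C with PBS-EP running buffer. Transgelin was amine-coupled by EDC/NHS, the same way as actin (0.4 mg/mL in 10 mM phosphate pH 7.4, 12 min, then 1 M ethanolamine pH 8.5; about 4000 RU). Test compound was run over protein and blank channels at 0–25 uM at 20 μL/min. Association 3 min, dissociation 300 s; regeneration with 10 mM glycine-HCl pH 2.5.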

[11] = test system: actin; test: Hypoxia-induced actin degradation, fluorescence intensity; type: cell-based; settings: hypoxic group 264
[12] = test system: actin; test: Multi-angle light scattering of actin aggregation; type: biochemical; settings: in presence of transgelin
[13] = isoproterenol-treated model group, ISO 3 mg/kg i.p.

Sequence of transgelin (Q01995 whole entry): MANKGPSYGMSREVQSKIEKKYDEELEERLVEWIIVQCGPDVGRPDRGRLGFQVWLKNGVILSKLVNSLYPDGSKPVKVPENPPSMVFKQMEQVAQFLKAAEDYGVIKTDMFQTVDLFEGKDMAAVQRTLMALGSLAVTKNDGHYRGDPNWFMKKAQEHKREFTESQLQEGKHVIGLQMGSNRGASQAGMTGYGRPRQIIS

O=C(/C=C/c1ccc(O)c(O)c1/C=C/c1ccc(O)c(O)c1)O[C@H](Cc1ccc(O)c(O)c1)C(=O)O [SAA, salvianolic acid A]
Heart infarction ratio ([1]; 10 mg/kg oral daily for 7 days, wild type MI mice 11.2%): 4%
Relative length of CASMCs [2]: declined
F-actin area, F-actin percentage area, total F-actin length and average F-actin length [3]: increased
F-actin fluorescence intensity ([4]; co-treatment with vincristine, vincristine alone 139): 373
CK, CK-MB, AST and LDH levels relative to transgelin (−/−) MI model group [5]: not significantly changed
Therapeutic effect on myocardial ischemia [5]: no therapeutic effect
Stimulation effect on isolated myocardial tissue [6]: no stimulation effect
Co-localization of transgelin and actin ([7]; control approximately 57%): 78%
Average length of VSMCs ([7]; control approximately 90 μm): ~80 μm
Actin polymerization [8]: marked increase in actin polymerization
Protein binding signal of transgelin and actin when SAA was added [9]: 1.3 times
Kd [10]: 7.11 µM
Actin fluorescence intensity [11]: 453
Polymerization (aggregation) of actin [12]: further enhanced

CC(C)NCC(O)c1ccc(O)c(O)c1 (stereo not shown) [isoproterenol]
Serum AST level compared to normal group [1, 13]: 237% ± 19%
Serum CK level compared to normal group [1, 13]: 166% ± 14%
Serum CK-MB level compared to normal group [1, 13]: 165% ± 24%
Serum LDH level compared to normal group [1, 13]: 174% ± 14%

CC[C@]1(O)C[C@H]2CN(CCc3c([nH]c4ccccc34)[C@@](C(=O)OC)(c3cc4c(cc3OC)N(C=O)[C@H]3[C@@](O)(C(=O)OC)[C@H](OC(C)=O)[C@]5(CC)C=CCN6CC[C@]43[C@@H]65)C2)C1 [vincristine, reference compound]
F-actin fluorescence intensity ([4]; vincristine alone, control 395): 139
